Laboratory results as given in ChEMBL document CHEMBL4350958, “Rational Design of Short Peptide Variants by Using Kunitzin-RE, an Amphibian-Derived Bioactivity Peptide, for Acquired Potent Broad-Spectrum Antimicrobial and Improved Therapeutic Potential of Commensalism Coinfection of Pathogens” (J Med Chem, 2019).
The source made the active and inactive calls. The calls are words filed in the database; no cut-off is given here. Where a SMILES comes first, the peptide text is derived from it.

How the values were obtained:
[1] = Hemolytic activity in human RBC at 128 uM measured after 1 hr relative to control; format: ADME, cell-based, Erythrocyte; conditions: human red blood cells (erythrocytes), read-out: Activity
Procedure, shortened: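 Fresh human erythrocytes at ~1% (v/v) in PBS pH 7.4, mixed with equal volume of peptide (1-128 µM) for 1 h at 37 °C. After centrifugation, hemoglobin in the supernatant read at 576 nm. Untreated cells set 0% and 0.1% Triton X-100 set 100% hemolysis. At least three independent experiments, each in triplicate.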

Lipopolysaccharide (LPS) [2] = test: Displacement of BODIPY-TR-cadaverine from Escherichia coli O111:B4 LPS at 1 to 64 uM after 1 hr by spectrofluorophotometric method relative to control
Procedure, shortened: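 LPS from E. coli O111:B4 (50 μg/mL) preincubated 4 h with BODIPY-TR-cadaverine (5 μg/mL) in 50 mM Tris, pH 7.4. Mixed with equal volume of peptide (1-64 µM) and incubated 1 h at 37 °C, then fluorescence read. %ΔF = (Fobs−F0)/(F100−F0)×100, with 10 μg mL-1 polymyxin B defining F100. Three technical replicates per experiment.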

Escherichia coli [3] = test: Induction of outer membrane permeabilization in Escherichia coli ATCC 25922 at 64 uM by NPN-dye based assay relative to control
Procedure, shortened: (§1)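 Mid-log E. coli ATCC 25922 (OD600 0.2) incubated 30 min with NPN (10 μM) in 5 mM HEPES pH 7.4 with 5 mM glucose, then mixed 1:1 with peptide (1–64 μM). Fluorescence (ex 350/em 420 nm) recorded until it plateaued. Percent NPN uptake calculated relative to no peptide and to 10 μg/mL polymyxin B. Three independent experiments, triplicates.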

Escherichia coli [4] = test: Induction of cytoplasmic membrane […] in Escherichia coli ATCC 25922 assessed as increase in ONPG release at 1 to 64 uM measured at 6 mins interval for 120 mins by spectroscopically; format: organism-based
Procedure, shortened: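 E. coli 25922 grown to mid-log in MHB with 2% lactose, then diluted to OD600 0.05 in 5 mM HEPES pH 7.4 with 20 mM glucose and 1.5 mM ONPG. Mixed with equal volume of peptide (1 to 64 μM) at 37 °C. OD420 read every 6 min for 0–120 min. Triplicate, three biological replicates.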

Escherichia coli [5] = test: Induction of outer membrane permeabilization in Escherichia coli ATCC 25922 at 1 to 64 uM by NPN-dye based assay; format: organism-based
Procedure, shortened: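 Mid-log E. coli ATCC 25922 (OD600 0.2) with 10 μM NPN in 5 mM HEPES pH 7.4 with 5 mM glucose for 30 min, background subtracted (ex 350, em 420 nm). Mixed with equal volume of peptide (1 to 64 μM) and fluorescence followed to plateau. Uptake normalised to 10 μg/mL polymyxin B. Three independent experiments, each with three technical replicates.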

Escherichia coli [6] = test: Induction of cytoplasmic membrane depolarization in Escherichia coli ATCC 25922 assessed as fluorescence intensity at 2 uM up to 3000 secs by DiSC3-5 dye-based fluorescence spectrophotometric method
Procedure, shortened: (§2)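 Mid-log E. coli ATCC 25922 (OD600 0.05) loaded with 0.4 μM DiSC3-5 and 100 mM K+ in 5 mM HEPES pH 7.4 with 20 mM glucose until fluorescence stabilized. Peptide added in a 1-cm cuvette and fluorescence (ex 622, em 670 nm) recorded 0–3000 s. Triplicate, three biological replicates.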

[7] = test system: Salmonella enterica subsp. enterica serovar Pullorum; test: Bactericidal activity against Salmonella pullorum ATCC 7913 incubated for 24 hrs followed by replating on agar plate and measured after overnight incubation; format: functional
Procedure, shortened: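 Mid-log bacteria diluted in MHB to (0.5–1) × 10^5 CFU/mL and mixed 1:1 with peptide serially diluted in 0.2% BSA. After 24 h at 37 °C, 50 μL of each mixture was plated on agar and incubated overnight. MBC taken as the lowest concentration killing >99.9% of cells. At least three independent experiments, each with three technical replicates.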

Staphylococcus aureus [8] = test: Bactericidal activity against Staphylococcus aureus ATCC 29213 assessed as reduction in bacterial growth at MBC measured within 30 mins by time-kill assay relative to control; format: functional; design: scale not given: the % may be the effect or the level left
Procedure, shortened: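 Time-kill: cells at a final 0.5–1×10^5 CFU/mL were exposed to peptide at 1×MBC/MFC. Aliquots were removed at intervals to count survivors against an untreated control. Means of three independent experiments, each with three technical replicates.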

Pseudomonas aeruginosa = test: Antibacterial activity against gentamicin-resistant Pseudomonas aeruginosa ATCC 27853 measured after 24 hrs; format: functional, organism-based
Procedure, shortened: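 Broth microdilution modified from NCCLS. Mid-log bacteria at (0.5–1) × 10^5 CFU mL−1 in MHB, mixed with peptides serially diluted in 0.2% BSA. Incubated 24 h at 37 °C, read at A492. MIC taken as lowest concentration giving 95% growth inhibition. At least three independent experiments, each with three technical replicates.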

Candida albicans = test: Antifungal activity against Candida albicans cgmcc2.2086 infected in C57BL/6 mouse model of keratitis assessed as reduction in fungal hyphae extention into corneal stroma at 1 to 5 mg/ml administered as topical eye drop every 5 mins for first 4 hrs and every 30 mins for next 7 hrs measured post-last dose by periodic acid schiff staining-based histological analysis; format: functional, organism-based
Lipid bilayer = test: Induction of membrane disruption in PC/CL large unilamellar vesicles assessed as calcein-entrapped liposome leakage at 1 to 64 uM after 15 mins by spectrofluorophotometric assay relative to control; conditions: artificial membrane, 0.25 h
Lipopolysaccharide (LPS) [9] = test: Displacement of BODIPY-TR-cadaverine from Escherichia coli O111:B4 LPS at 64 uM after 1 hr by spectrofluorophotometric method relative to control
Procedure, shortened: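 E. coli O111:B4 LPS (50 μg/mL) preloaded 4 h with BODIPY-TR-cadaverine (5 μg/mL) in 50 mM Tris, pH 7.4. Mixed 1:1 with peptide (1–64 µM series), 1 h at 37 °C, then fluorescence read. Expressed as %ΔF: 0% is probe with LPS and no peptide, 100% is probe with LPS plus 10 μg/mL polymyxin B. Three technical replicates.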

Escherichia coli [10] = test: Induction of outer membrane permeabilization in Escherichia coli ATCC 25922 at 4 uM by NPN-dye based assay relative to control; procedure, shortened: as §1
Escherichia coli [11] = test: Induction of cytoplasmic membrane depolarization in Escherichia coli ATCC 25922 assessed as fluorescence intensity at 4 uM up to 3000 secs by DiSC3-5 dye-based fluorescence spectrophotometric method; procedure, shortened: as §2
Escherichia coli [12] = test: Induction of morphological changes in Escherichia coli ATCC 25922 assessed as membrane blebbing at MBD measured after 1 hr by scanning electron microscopic analysis; format: functional, organism-based
Staphylococcus aureus [13] = test: Induction of morphological changes in Staphylococcus aureus ATCC 29213 at MBD measured after 1 hr by atomic force microscopic analysis; format: functional, organism-based
Escherichia coli [14] = test: Induction of morphological changes in Escherichia coli ATCC 25922 assessed as appearance of visible sparse cytoplasmic distribution at MBD measured after 1 hr by transmission electron microscopic analysis; format: functional, organism-based
Escherichia coli [15] = test: Induction of morphological changes in Escherichia coli ATCC 25922 assessed as appearance of intracellular empty area at MBD measured after 1 hr by transmission electron microscopic analysis; format: functional, organism-based
Staphylococcus aureus [16] = test: Induction of morphological changes in Staphylococcus aureus ATCC 29213 assessed as […] at MBD measured after 1 hr by transmission electron microscopic analysis; format: functional, organism-based

Question: What does the source list for `CC[C@H](C)[C@H](NC(=O)[C@H](CCCCN)NC(=O)[C@H](C)NC(=O)[C@H](C)N)C(=O)N[C@H](C(=O)N[C@@H](CC(C)C)C(=O)N[C@@H](CC(N)=O)C(=O)N1CCC[C@H]1C(=O)N[C@@H](CCCCN)C(=O)N[C@@H](Cc1ccccc1)C(=O)N[C@@H](CCCNC(=N)N)C(=O)N[C@@H](CS)C(=O)N[C@@H](CCCCN)C(=O)N[C@@H](C)C(=O)N[C@@H](C)C(=O)N[C@@H](Cc1ccccc1)C(=O)N[C@@H](CS)C(N)=O)[C@@H](C)CC` (H-AAKIILNPKFRCKAAFC-NH2)?
Answer: hemolysis at 1 h, 128 µM [1]: 20%; Activity (Lipopolysaccharide (LPS) [2]): 72%; Activity (Escherichia coli [3]): 35%; Activity (Escherichia coli [4]): Active

Question: For `CC[C@H](C)[C@H](NC(=O)CN)C(=O)NCC(=O)N[C@@H](C)C(=O)N[C@H](C(=O)N[C@@H](CC(C)C)C(=O)N[C@@H](CCCCN)C(=O)N[C@H](C(=O)N[C@@H](CC(C)C)C(=O)N[C@H](C(=O)N[C@H](C(=O)NCC(=O)N[C@@H](CC(C)C)C(=O)N1CCC[C@H]1C(=O)N[C@@H](C)C(=O)N[C@@H](CC(C)C)C(=O)N[C@H](C(=O)N[C@@H](CO)C(=O)N[C@@H](Cc1c[nH]c2ccccc12)C(=O)N[C@H](C(=O)N[C@@H](CCCCN)C(=O)N[C@@H](CCCNC(=N)N)C(=O)N[C@@H](CCCCN)C(=O)N[C@@H](CCCNC(=N)N)C(=O)N[C@@H](CCC(N)=O)C(=O)N[C@@H](CCC(N)=O)C(N)=O)[C@@H](C)CC)[C@@H](C)CC)[C@@H](C)O)[C@@H](C)O)C(C)C)C(C)C` [MELITTIN], which hemolysis at 1 h, 128 µM [1] is on record?
Answer: Its hemolysis at 1 h, 128 µM is 84 to 94%.

Question: What about the Activity (Lipopolysaccharide (LPS) [2]) of the same compound?
Answer: The Activity was 96%.

Question: And the Activity (Escherichia coli [5])?
Answer: Its Activity is “Active”.

Question: What about the Flu intensity (Escherichia coli [6]) of the same compound?
Answer: Its Flu intensity is 4000 a.u.

Question: And the Activity (Escherichia coli [4])?
Answer: Its Activity is “Active”.

Question: For GENTAMICIN, which MBC>99.9 [7] is on record?
Answer: Its MBC>99.9 is 2 µM.

Question: With H-AARIILRWRFR-NH2 as the compound, how does the Activity (Staphylococcus aureus [8]) read?
Answer: Its Activity is 99.99%.

Question: And the Activity (Pseudomonas aeruginosa)?
Answer: The Activity was “Active”.

Question: What about the Activity (Candida albicans) of the same compound?
Answer: Its Activity is “Active”.

Question: And the Activity (Lipid bilayer)?
Answer: Its Activity is < 5%.

Question: And the Activity (Lipopolysaccharide (LPS) [9])?
Answer: Its Activity is 180%.

Question: What about the Activity (Escherichia coli [3]) of the same compound?
Answer: The Activity was 110%.

Question: And the Activity (Escherichia coli [10])?
Answer: The Activity was “>=50 - 51%”.

Question: What about the Flu intensity (Escherichia coli [11]) of the same compound?
Answer: The Flu intensity was 3000 a.u.

Question: What about the Activity (Escherichia coli [12]) of the same compound?
Answer: The Activity was “Active”.

Question: What about the Activity (Staphylococcus aureus [13]) of the same compound?
Answer: Its Activity is “Active”.

Question: And the Activity (Escherichia coli [14])?
Answer: Its Activity is “Active”.

Question: And the Activity (Escherichia coli [15])?
Answer: Its Activity is “Active”.

Question: What about the Activity (Staphylococcus aureus [16]) of the same compound?
Answer: Its Activity is “Active”.

Question: For POLYMYXIN B, which MBC>99.9 [7] is on record?
Answer: Its MBC>99.9 is 1 µM.
